Experimental data as given in ChEMBL document CHEMBL3286182, “4-aminoquinolone piperidine amides: noncovalent inhibitors of DprE1 with long residence time and potent antimycobacterial activity” (J Med Chem, 2014).
pIC50: −log10 of the molar value. Converted amounts (≈) assume the structure as drawn. The source made the active and inactive calls. No cut-off for these calls is given here.

Key:
[1] = test system: Candida albicans; assay: Antimicrobial activity against Candida albicans ARC527 at 100 uM; format: functional, organism-based
Procedure, shortened: (§1)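 Nonmycobacterial panel of Candida albicans, Gram-negative and Gram-positive pathogens.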

[2] = Elimination half life in Wistar rat at 10 mg/kg, po; format: ADME, organism-based; parameters: dose 10 mg/kg, route oral; settings: in vivo, read-out: beta t1/2 (converted)
Procedure, shortened: (§2)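 Male Wistar rats given a single dose, 2 mg/kg intravenously or 10 mg/kg orally. Plasma concentration followed over time, n = 2 per compound. Parameters taken from the plasma curves: C0 (iv), Cmax (oral), AUC0−∞, elimination half-life, plasma clearance, Vss and oral bioavailability.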

[3] = Cytotoxicity against human A549 cells after 72 hrs by resazurin based fluorescence assay; format: cell-based; settings: read-out: MIC
Procedure, shortened: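 Cytotoxicity read as MMIC, the MIC on the A549 cell line.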

[4] = Octanol-water partition coefficient, log D of the compound by shake-flask method; format: physicochemical
[5] = Intrinsic clearance in human liver microsomes at 1 uM up to 30 mins by LC-MS/MS analysis; format: ADME; settings: read-out: CLH
[6] = Inhibition of Mycobacterium smegmatis recombinant DprE1 using farnesylphosphoryl-beta-D-ribofuranose as substrate assessed as conversion of amplex red to resorufin after 30 mins; parameters: species or system Mycolicibacterium smegmatis
Procedure, shortened: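 Msm DprE1 (thioredoxin-6His fusion of Msm Rv3790) at 75 nM, preincubated 30 min with 10 μM FAD. Buffer: 50 mM glycylglycine pH 8.5, 200 mM potassium glutamate, 0.002% Brij-35, 2% DMSO, 25 °C. Started with 300 μM farnesylphosphoryl-β-D-ribofuranose, 0.01 mg/mL HRP and 50 μM Amplex Red.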

[7] = test system: Pseudomonas aeruginosa; assay: Antimicrobial activity against Pseudomonas aeruginosa ARC545 at 100 uM; format: functional, organism-based; procedure, shortened: as §1
[8] = Intrinsic clearance in rat cryopreserved hepatocytes assessed per 10^6 cells at 1 uM up to 120 mins by LC-MS/MS analysis; format: ADME, cell-based, Hepatocyte; settings: read-out: CLH
[9] = test system: Haemophilus influenzae; assay: Antimicrobial activity against Haemophilus influenzae ARC158 at 100 uM; format: functional, organism-based; procedure, shortened: as §1
[10] = Solubility of the compound in 0.1 M phosphate buffer at pH 7.4 after 24 hrs by UV and MS analysis; format: physicochemical
[11] = test system: Mycobacterium tuberculosis; assay: Antimycobacterial activity against Mycobacterium tuberculosis over expressing TopA after 5 days by standard microdilution method; format: functional; settings: 120 h
[12] = Initial plasma concentration in Wistar rat at 2 mg/kg, iv; format: ADME, organism-based; parameters: dose 2 mg/kg, route intravenous; procedure, shortened: as §2
[13] = AUC (0 to infinity) in Wistar rat at 10 mg/kg, po; format: ADME, organism-based; parameters: time infinity, dose 10 mg/kg, route oral; settings: plasma; procedure, shortened: as §2
[14] = test system: Mycolicibacterium smegmatis; assay: Binding affinity to Mycobacterium smegmatis recombinant DprE1 assessed as half life
Procedure, shortened: (§3)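 Progress curves (fluorescence vs time) recorded at several inhibitor concentrations with 75 nM Msm DprE1 in the FAD/HRP/Amplex Red coupled assay, pH 8.5, 25 °C. A single-step reversible slow-binding model was fitted globally, with vs and vi fitted per concentration and koff and Kiapp shared. Half-life and residence time were derived from koff.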

[15] = test system: Mycolicibacterium smegmatis; assay: Binding affinity to Mycobacterium smegmatis recombinant DprE1 assessed as residence time; procedure, shortened: as §3
[16] = test system: Mycobacterium tuberculosis; assay: Antimycobacterial activity against Mycobacterium tuberculosis over expressing InhA after 5 days by standard microdilution method; format: functional; settings: 120 h
[17] = test system: Mycolicibacterium smegmatis; assay: Antimicrobial activity against Mycobacterium smegmatis ATCC 607 at 100 uM; format: functional, organism-based
[18] = Elimination half life in Wistar rat at 2 mg/kg, iv; format: ADME, organism-based; parameters: dose 2 mg/kg, route intravenous; settings: in vivo, read-out: beta t1/2 (converted); procedure, shortened: as §2
[19] = Fraction unbound in human plasma at 20 uM after 18 hrs by equilibrium dialysis method; format: ADME, cell-free
[20] = Permeability of the compound from basolateral to apical side in human Caco2 cells; format: ADME, cell-based; settings: Caco-2, read-out: permeability
[21] = test system: Staphylococcus aureus; assay: Antimicrobial activity against Staphylococcus aureus ARC517 at 100 uM; format: functional, organism-based; procedure, shortened: as §1
[22] = test system: Mycobacterium tuberculosis; assay: Antimycobacterial activity against Mycobacterium tuberculosis H37Rv at >MIC after 21 to 28 days; format: functional
[23] = test system: Mycobacterium tuberculosis; assay: Antimycobacterial activity against Mycobacterium tuberculosis over expressing PimA after 5 days by standard microdilution method; format: functional; settings: 120 h
[24] = Permeability of the compound from apical to basolateral side in human Caco2 cells; format: ADME, cell-based; settings: Caco-2, read-out: permeability
[25] = test system: Escherichia coli; assay: Antimicrobial activity against Escherichia coli ARC524 at 100 uM; format: functional, organism-based; procedure, shortened: as §1
[26] = test system: Klebsiella pneumoniae; assay: Antimicrobial activity against Klebsiella pneumoniae ARC1865 at 100 uM; format: functional, organism-based; procedure, shortened: as §1
[27] = test system: Mycolicibacterium smegmatis; assay: Ratio of IC50 for Mycobacterium smegmatis DprE1 Y321H mutant to IC50 for Mycobacterium smegmatis recombinant wild type DprE1
Procedure, shortened: (§4)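 Recombinant M. smegmatis DprE1 (thioredoxin-6His fusion), wild type or Y321H, 75 nM. Enzyme was preincubated 30 min in FAD assay mix: 50 mM glycylglycine pH 8.5, 200 mM potassium glutamate, 10 μM FAD, 0.002% Brij-35, 2% DMSO. Reaction was started with 300 μM farnesylphosphoryl-β-D-ribofuranose, 0.01 mg/mL HRP and 50 μM amplex red at 25 °C.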

[28] = test system: Haemophilus influenzae; assay: Antimicrobial activity against Haemophilus influenzae ARC446 at 100 uM; format: functional, organism-based; procedure, shortened: as §1
[29] = Cmax in Wistar rat at 10 mg/kg, po; format: ADME, organism-based; parameters: dose 10 mg/kg, route oral; settings: in vivo; procedure, shortened: as §2
[30] = test system: Mycobacterium tuberculosis; assay: Antimycobacterial activity against Mycobacterium tuberculosis H37Rv under hypoxic condition after 6 days by resazurin assay; format: functional; settings: 144 h
[31] = Oral bioavailability in Wistar rat at 10 mg/kg; format: ADME, organism-based; settings: in vivo; procedure, shortened: as §2
[32] = test system: Mycobacterium tuberculosis; assay: Antimycobacterial activity against Mycobacterium tuberculosis H37Rv after 5 days by standard microdilution method; format: functional; settings: 120 h
[33] = test system: Streptococcus pneumoniae; assay: Antimicrobial activity against Streptococcus pneumoniae ARC548 at 100 uM; format: functional, organism-based; procedure, shortened: as §1
[34] = test system: Mycobacterium tuberculosis; assay: Antimycobacterial activity against Mycobacterium tuberculosis over expressing DprE1 after 5 days by standard microdilution method; format: functional; settings: 120 h
[35] = test system: Mycobacterium tuberculosis; assay: Bactericidal activity against Mycobacterium tuberculosis H37Rv after 3 days relative to control; format: functional
[36] = test system: Mycolicibacterium smegmatis; assay: Binding affinity to Mycobacterium smegmatis recombinant DprE1 assessed as dissociation constant; procedure, shortened: as §3
[37] = AUC (0 to infinity) in Wistar rat at 2 mg/kg, iv; format: ADME, organism-based; parameters: dose 2 mg/kg, route intravenous, time infinity; settings: plasma; procedure, shortened: as §2
[38] = test system: Escherichia coli; assay: Antimicrobial activity against Escherichia coli ARC523 at 100 uM; format: functional, organism-based; procedure, shortened: as §1
[39] = Inhibition of Mycobacterium smegmatis DprE1 Y321H mutant using farnesylphosphoryl-beta-D-ribofuranose as substrate assessed as conversion of amplex red to resorufin after 30 mins; parameters: species or system Mycolicibacterium smegmatis; procedure, shortened: as §4
[40] = test system: Mycolicibacterium smegmatis; assay: Antimicrobial activity against Mycobacterium smegmatis mc2155 at 100 uM; format: functional, organism-based; settings: str. MC2 155
[41] = Volume of distribution at steady state in Wistar rat at 2 mg/kg, iv; format: ADME, organism-based; parameters: dose 2 mg/kg, route intravenous; settings: in vivo, read-out: Vdss; procedure, shortened: as §2
[42] = test system: Mycobacterium tuberculosis; assay: Bactericidal activity against Mycobacterium tuberculosis H37Rv after 7 days relative to control; format: functional
[43] = Clearance in Wistar rat at 2 mg/kg, iv; format: ADME, organism-based; parameters: dose 2 mg/kg, route intravenous; settings: in vivo; procedure, shortened: as §2
[44] = test system: Pseudomonas aeruginosa; assay: Antimicrobial activity against Pseudomonas aeruginosa ARC546 at 100 uM; format: functional, organism-based; procedure, shortened: as §1
[45] = target: Voltage-gated inwardly rectifying potassium channel KCNH2 (Homo sapiens, UniProt Q12809); assay: Inhibition of human ERG by medium-throughput electrophysiology
Voltage-gated inwardly rectifying potassium channel KCNH2, sequence (Q12809 whole entry): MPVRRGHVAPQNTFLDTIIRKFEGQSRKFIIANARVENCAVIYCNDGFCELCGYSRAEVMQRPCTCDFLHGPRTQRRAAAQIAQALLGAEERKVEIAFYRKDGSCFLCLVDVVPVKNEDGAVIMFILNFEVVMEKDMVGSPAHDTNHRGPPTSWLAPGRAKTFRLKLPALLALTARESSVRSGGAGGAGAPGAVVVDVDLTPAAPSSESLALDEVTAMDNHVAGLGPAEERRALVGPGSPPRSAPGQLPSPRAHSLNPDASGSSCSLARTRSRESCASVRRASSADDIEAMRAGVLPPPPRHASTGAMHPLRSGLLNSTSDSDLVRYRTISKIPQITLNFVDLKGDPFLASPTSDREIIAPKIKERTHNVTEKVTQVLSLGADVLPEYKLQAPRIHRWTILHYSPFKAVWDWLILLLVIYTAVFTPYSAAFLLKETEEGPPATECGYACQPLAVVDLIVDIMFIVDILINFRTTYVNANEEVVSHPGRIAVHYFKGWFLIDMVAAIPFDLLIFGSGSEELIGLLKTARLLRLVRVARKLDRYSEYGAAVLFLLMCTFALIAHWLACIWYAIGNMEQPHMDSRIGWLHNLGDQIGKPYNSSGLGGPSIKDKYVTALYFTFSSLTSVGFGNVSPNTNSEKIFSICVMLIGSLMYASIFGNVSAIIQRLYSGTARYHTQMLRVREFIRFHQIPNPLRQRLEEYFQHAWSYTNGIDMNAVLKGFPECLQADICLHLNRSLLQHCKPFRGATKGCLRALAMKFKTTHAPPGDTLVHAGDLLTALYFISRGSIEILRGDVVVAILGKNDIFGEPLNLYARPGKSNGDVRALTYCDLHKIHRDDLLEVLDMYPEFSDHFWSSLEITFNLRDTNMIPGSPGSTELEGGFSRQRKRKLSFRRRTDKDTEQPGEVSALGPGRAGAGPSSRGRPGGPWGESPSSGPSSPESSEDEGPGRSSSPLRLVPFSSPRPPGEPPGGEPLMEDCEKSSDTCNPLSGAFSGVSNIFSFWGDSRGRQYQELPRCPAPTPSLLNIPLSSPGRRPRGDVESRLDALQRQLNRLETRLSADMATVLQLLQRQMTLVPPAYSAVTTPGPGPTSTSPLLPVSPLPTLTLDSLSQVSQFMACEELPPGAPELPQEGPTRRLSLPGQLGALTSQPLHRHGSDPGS

SMILES: Cn1ncc(C(=O)N2CCC(Nc3cc(=O)[nH]c4cc(F)c(F)cc34)CC2)c1Cl
- Activity [1]: inactive
- half-life [2]: 1.1 h
- MCC at 72 h [3]: > 100 µM
- logD [4]: 2.2
- microsomal CLint at 1 µM [5]: 12.5 µL/min/mg
- pIC50 [6]: 8.22
- Activity [7]: inactive
- hepatocyte CLint at 1 µM [8]: 2.4 µL/min/1e6 cells
- Activity [9]: inactive
- solubility at 24 h [10]: 26 µM (≈ 11 µg/mL)
- MIC [11]: 0.4 µM (≈ 0.169 µg/mL)
- C0 [12]: 4900 nM
- AUC(0-inf) [13]: 0.04 µM·h
- T1/2 [14]: 1.75 h
- TIME [15]: 2.53 h
- MIC [16]: 0.4 µM (≈ 0.169 µg/mL)
- Activity [17]: inactive
- half-life [18]: 0.5 h
- fraction unbound at 18 h, 20 µM [19]: 0.4
- Papp B→A [20]: 11 ×10⁻⁶ cm/s
- Activity [21]: inactive
- MBC [22]: 0.8 µM (≈ 0.337 µg/mL)
- MIC [23]: 0.4 µM (≈ 0.169 µg/mL)
- Papp A→B [24]: 0.2 ×10⁻⁶ cm/s
- Activity [25]: inactive
- Activity [26]: inactive
- fold change (FC) [27]: > 143
- Activity [28]: inactive
- Cmax [29]: 20 nM
- IC80 [30]: > 100 µM
- bioavailability [31]: 0.3%
- MIC [32]: 0.4 µM (≈ 0.169 µg/mL)
- Activity [33]: inactive
- MIC [34]: > 50 µM
- LCK [35]: 3
- Kdiss [36]: 0.00011 s⁻¹
- AUC(0-inf) [37]: 1.2 µM·h
- Activity [38]: inactive
- pIC50 [39]: < 5.00
- Activity [40]: inactive
- Vd [41]: 0.9 L/kg
- LCK [42]: 4
- clearance [43]: 34.4 mL/min/kg
- Activity [44]: inactive
- pIC50 [45]: < 4.00
